Measured values reported in ChEMBL document CHEMBL4665847, “Understanding the Metabolism of Proteolysis Targeting Chimeras (PROTACs): The Next Step toward Pharmaceutical Applications” (J Med Chem, 2020).

Experiments:
[1] = Metabolic stability in cryopreserved human hepatocytes assessed as O-dealkylation at 1 uM incubated for 4 hrs; format: ADME, cell-based, Hepatocyte
[2] = Metabolic stability in cryopreserved human hepatocytes assessed as glucuronidation at 1 uM incubated for 4 hrs; format: ADME, cell-based, Hepatocyte
[3] = Metabolic stability in cryopreserved human hepatocytes assessed as aliphatic hydroxylation at 1 uM incubated for 4 hrs; format: ADME, cell-based, Hepatocyte
[4] = Stability of compound in DMSO at 10 uM incubated for 12 hrs by LC-MS analysis; format: physicochemical
Outline: (§1)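 Nonenzymatic stability: 10 mM DMSO stock diluted to 10 μM in PBS, PBS/ACN (1:1), or DMSO; PBS/ACN-DMSO variant dried under nitrogen at 40 °C and redissolved in DMSO. Solutions kept in LC autosampler at 37 °C for 12 h; LC-MS injections at 0, 3, 6 and 12 h tracking remaining parent.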

[5] = Stability of the compound in PBS/ACN assessed as compound degradation at 10 uM measured after 3 hrs by LC-MS analysis; format: physicochemical; conditions: buffer; outline: as §1
[6] = Stability of compound in PBS/ACN-DMSO assessed as compound degradation at 10 uM measured after 3 hrs by LC-MS analysis; format: physicochemical; conditions: read-out: Drug degradation; outline: as §1
[7] = Stability of the compound in PBS at pH 7.4 assessed as compound degradation at 10 uM incubated for 12 hrs by LC-MS analysis; format: physicochemical; conditions: buffer, pH 7.4, 12 h; outline: as §1
[8] = Metabolic stability in cryopreserved human hepatocytes assessed as amide hydrolysis at 1 uM incubated for 4 hrs; format: ADME, cell-based, Hepatocyte
[9] = Metabolic stability in cryopreserved human hepatocytes assessed as N-dealkylation at 1 uM incubated for 4 hrs; format: ADME, cell-based, Hepatocyte
Aldehyde oxidase [10] = target: T1, Aldehyde oxidase (Homo sapiens, UniProt Q06278); test: Metabolic stability in human liver cytosol assessed as AOX1 mediated drug metabolism by measuring amide hydrolysis at 1 uM incubated up to 90 mins in presence of hydralazine by LC-MS/MS analysis; format: ADME, subcellular; conditions: 1.5 h
T1 sequence (Q06278 whole entry): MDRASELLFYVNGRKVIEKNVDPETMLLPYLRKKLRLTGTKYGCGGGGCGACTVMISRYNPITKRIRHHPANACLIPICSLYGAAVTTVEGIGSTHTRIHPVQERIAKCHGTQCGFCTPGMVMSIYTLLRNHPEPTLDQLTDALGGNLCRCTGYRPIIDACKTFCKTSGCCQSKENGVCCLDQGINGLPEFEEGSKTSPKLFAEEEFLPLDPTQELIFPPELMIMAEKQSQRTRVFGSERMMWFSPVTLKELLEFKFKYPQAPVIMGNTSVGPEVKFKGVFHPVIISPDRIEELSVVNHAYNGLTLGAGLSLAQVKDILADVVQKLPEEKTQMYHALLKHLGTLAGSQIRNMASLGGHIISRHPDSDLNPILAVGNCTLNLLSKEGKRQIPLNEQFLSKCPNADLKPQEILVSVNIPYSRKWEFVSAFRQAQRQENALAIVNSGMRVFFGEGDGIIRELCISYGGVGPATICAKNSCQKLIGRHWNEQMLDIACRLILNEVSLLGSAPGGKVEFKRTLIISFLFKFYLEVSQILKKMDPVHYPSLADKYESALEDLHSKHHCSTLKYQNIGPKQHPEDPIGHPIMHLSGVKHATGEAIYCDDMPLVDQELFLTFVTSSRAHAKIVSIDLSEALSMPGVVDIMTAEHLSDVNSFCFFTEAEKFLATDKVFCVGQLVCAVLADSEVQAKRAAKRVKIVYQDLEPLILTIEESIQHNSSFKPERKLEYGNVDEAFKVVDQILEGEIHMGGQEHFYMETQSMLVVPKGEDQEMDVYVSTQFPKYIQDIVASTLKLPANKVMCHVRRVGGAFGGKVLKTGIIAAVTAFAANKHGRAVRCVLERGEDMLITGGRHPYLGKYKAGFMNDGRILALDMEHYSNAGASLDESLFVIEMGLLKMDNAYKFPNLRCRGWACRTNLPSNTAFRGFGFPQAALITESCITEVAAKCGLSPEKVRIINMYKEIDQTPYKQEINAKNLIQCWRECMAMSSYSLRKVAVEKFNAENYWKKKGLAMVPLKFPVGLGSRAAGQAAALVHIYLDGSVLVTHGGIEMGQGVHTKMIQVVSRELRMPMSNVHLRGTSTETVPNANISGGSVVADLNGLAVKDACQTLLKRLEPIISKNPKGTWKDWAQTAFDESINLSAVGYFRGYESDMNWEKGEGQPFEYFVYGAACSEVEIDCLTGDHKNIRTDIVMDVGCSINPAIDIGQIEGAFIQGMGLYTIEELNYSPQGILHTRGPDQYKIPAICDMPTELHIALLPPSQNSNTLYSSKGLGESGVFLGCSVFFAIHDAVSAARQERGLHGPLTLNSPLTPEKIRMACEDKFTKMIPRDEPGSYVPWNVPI

Aldehyde oxidase [11] = target: T1, Aldehyde oxidase; test: Metabolic stability in human liver cytosol assessed as AOX1 mediated drug metabolism by measuring hydroxylation at 1 uM incubated up to 90 mins in absence of hydralazine by LC-MS/MS analysis; format: ADME, subcellular; conditions: 1.5 h
[12] = Metabolic stability in cryopreserved human hepatocytes assessed as aliphatic carbonylation at 1 uM incubated for 4 hrs; format: ADME, cell-based, Hepatocyte
[13] = Metabolic stability in cryopreserved human hepatocytes assessed as aromatic hydroxylation at 1 uM incubated for 4 hrs; format: ADME, cell-based, Hepatocyte
[14] = Metabolic stability in cryopreserved human hepatocytes assessed as dehydrogenation at 1 uM incubated for 4 hrs; format: ADME, cell-based, Hepatocyte

SMILES | Drug metabolism [1] | Drug metabolism [3] | Drug metabolism [8] | Drug metabolism [9] | other results
Oc1c(-c2csc(N3CCOCC3)n2)ccc(F)c1F | Metabolite_Detected | Metabolite_Detected |  |  | Drug metabolism [2]: Metabolite_Detected
Cc1sc2c(c1C)C(c1ccc(Cl)cc1)=N[C@@H](CC(=O)NCCCCNC(=O)COc1cccc3c1C(=O)N(C1CCC(=O)NC1=O)C3=O)c1nnc(C)n1-2 (some centres not stated) |  |  |  |  | Stabilty [4]: Stable; Stabilty [5]: Unstable; degraded at 3 h, 10 µM [6]: 10%; Stabilty [7]: Unstable
O=C(COc1cccc2c1C(=O)N(C1CCC(=O)NC1=O)C2=O)NCCOCCOCCNC(=O)COc1c(-c2csc(N3CCOCC3)n2)ccc(F)c1F (configuration not stated) | Metabolite_Detected | Metabolite_Detected | Metabolite_Detected |  | 
O=C(COc1cccc2c1C(=O)N(C1CCC(=O)NC1=O)C2=O)NCCCCCCCCNC(=O)COc1c(-c2csc(N3CCOCC3)n2)ccc(F)c1F (configuration not stated) | Metabolite_Detected |  | Metabolite_Detected | Metabolite_Detected | 
Cc1ncsc1-c1ccc([C@H](C)NC(=O)[C@@H]2C[C@@H](O)CN2C(=O)[C@@H](NC(=O)CCCCNC(=O)COc2c(-c3csc(N4CCOCC4)n3)ccc(F)c2F)C(C)(C)C)cc1 |  |  |  |  | Drug metabolism (Aldehyde oxidase [10]): Metabolite_Detected; Drug metabolism (Aldehyde oxidase [11]): Metabolite_Detected
Cc1ncsc1-c1ccc([C@H](C)NC(=O)[C@@H]2C[C@@H](O)CN2C(=O)[C@@H](N)C(C)(C)C)cc1 |  | Metabolite_Detected |  | Metabolite_Detected | Drug metabolism [12]: Metabolite_Detected; Drug metabolism [13]: Metabolite_Detected
Cc1sc2c(c1C)C(c1ccc(Cl)cc1)=N[C@@H](CC(=O)NCCCCCCCCNc1cccc3c1C(=O)N(C1CCC(=O)NC1=O)C3=O)c1nnc(C)n1-2 (some centres not stated) |  | Metabolite_Detected |  | Metabolite_Detected | Drug metabolism [14]: Metabolite_Detected
O=C(COc1c(-c2csc(N3CCOCC3)n2)ccc(F)c1F)NCCCCCCCCNc1cccc2c1C(=O)N(C1CCC(=O)NC1=O)C2=O (configuration not stated) | Metabolite_Detected | Metabolite_Detected | Metabolite_Detected | Metabolite_Detected | 
Cc1ncsc1-c1ccc([C@H](C)NC(=O)[C@@H]2C[C@@H](O)CN2C(=O)[C@@H](NC(=O)CCCCN(C)C(=O)COc2c(-c3csc(N4CCOCC4)n3)ccc(F)c2F)C(C)(C)C)cc1 |  |  |  |  | Drug metabolism (Aldehyde oxidase [10]): Metabolite_Detected; Drug metabolism (Aldehyde oxidase [11]): Metabolite_Detected
O=C(COc1c(-c2csc(N3CCOCC3)n2)ccc(F)c1F)NCCOCCOCCNc1cccc2c1C(=O)N(C1CCC(=O)NC1=O)C2=O (configuration not stated) | Metabolite_Detected |  | Metabolite_Detected | Metabolite_Detected | 
Cc1sc2c(c1C)C(c1ccc(Cl)cc1)=N[C@@H](CC(=O)O)c1nnc(C)n1-2 |  | Metabolite_Detected |  |  | 
Cc1ncsc1-c1ccc([C@H](C)NC(=O)[C@@H]2C[C@@H](O)CN2C(=O)[C@@H](NC(=O)COCCOCCNC(=O)COc2c(-c3csc(N4CCOCC4)n3)ccc(F)c2F)C(C)(C)C)cc1 | Metabolite_Detected |  | Metabolite_Detected |  | Drug metabolism [14]: Metabolite_Detected; Drug metabolism [2]: Metabolite_Detected
Nc1cccc2c1C(=O)N(C1CCC(=O)NC1=O)C2=O (configuration not stated) [POMALIDOMIDE] |  |  | Metabolite_Detected |  | 
